{"source": "ChEMBL document CHEMBL1153017", "about": "(Bioorg Med Chem, 2009)", "key": {"[1]": {"experiment": "Chemical stability in HCl buffer of pH 1.2 simulating gastric fluid", "format": "physicochemical", "settings": "simulated gi fluid", "procedure,_shortened": "(§1)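 Hydrolysis run in pH 1.2 HCl buffer or pH 7.4 phosphate buffer, each with 1% Tween 20 and ionic strength 0.2 (KCl). Started by adding 200 µL of a 3 mg/mL methanol or acetonitrile stock to 9.8 mL of prewarmed buffer, held at 37 °C. Aliquots (20 µL) taken over time; remaining ester measured by HPLC.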"}, "[2]": {"experiment": "Chemical stability in phosphate buffer of pH 7.4 simulating intestinal fluid", "format": "physicochemical", "settings": "simulated gi fluid", "procedure,_shortened": "as §1"}, "Homo sapiens": {"species_on_record": "Homo sapiens", "experiment": "Stability in human plasma assessed as hydrolysis half life"}, "Rattus norvegicus [3]": {"system": "Rattus norvegicus", "experiment": "Gastrointestinal toxicity in Wistar rat assessed as complete damage of mucosal layer and ulceration of submucosal cells at dose equivalent to 150 mg/kg of ibuprofen, po after 24 hrs by electron microscopy", "format": "organism-based, Submucosa", "set-up": "dose 150 mg/kg, route oral", "settings": "in vivo", "procedure,_shortened": "(§2)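 Male Wistar rats (150–200 g), three per group, fasted 12 h with water available. Given a daily oral dose in 0.5% CMC (1 mL suspension) for four successive days; control group got vehicle. Food withheld until 24 h after the last dose, then rats killed. Stomachs opened along the greater curvature, rinsed in saline, and random specimens examined by scanning electron microscopy after glutaraldehyde/osmium fixation, ethanol dehydration and amyl acetate.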"}, "Rattus norvegicus [4]": {"system": "Rattus norvegicus", "experiment": "Antiinflammatory activity in Wistar rat assessed as inhibition of carrageenan-induced paw edema at 150 mg/kg, po administered 30 mins before carrageenan challenge measured after 5 hrs", "format": "functional", "procedure,_shortened": "(§3)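 Rats dosed orally with a suspension in 0.5% w/v aqueous carboxymethyl cellulose; controls got vehicle alone. 30 min later, 0.1 mL of fresh 1% carrageenan in normal saline injected subplantar into the right hind paw. Paw thickness measured by skin caliper at 0.5, 1, 2, 3, 4 and 5 h. % edema inhibition = [(VR−VL)control − (VR−VL)treated]/(VR−VL)control × 100. Values are means ± SEM.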"}, "Rattus norvegicus [5]": {"system": "Rattus norvegicus", "experiment": "Gastrointestinal toxicity in Wistar rat assessed as complete damage of mucosal layer and ulceration of submucosal cells at 150 mg/kg, po after 24 hrs by electron microscopy", "format": "organism-based, Submucosa", "set-up": "dose 150 mg/kg, route oral", "settings": "in vivo", "procedure,_shortened": "as §2"}, "Rattus norvegicus [6]": {"system": "Rattus norvegicus", "experiment": "Antiinflammatory activity in Wistar rat assessed as inhibition of carrageenan-induced paw edema at 150 mg/kg, po administered 30 mins before carrageenan challenge measured after 0.5 hrs", "format": "functional", "procedure,_shortened": "as §3"}, "Rattus norvegicus [7]": {"system": "Rattus norvegicus", "experiment": "Antiinflammatory activity in Wistar rat assessed as inhibition of carrageenan-induced paw edema at 150 mg/kg, po administered 30 mins before carrageenan challenge measured after 1 hr", "format": "functional", "procedure,_shortened": "as §3"}, "Rattus norvegicus [8]": {"system": "Rattus norvegicus", "experiment": "Antiinflammatory activity in Wistar rat assessed as inhibition of carrageenan-induced paw edema at 150 mg/kg, po administered 30 mins before carrageenan challenge measured after 2 hrs", "format": "functional", "procedure,_shortened": "as §3"}, "Rattus norvegicus [9]": {"system": "Rattus norvegicus", "experiment": "Antiinflammatory activity in Wistar rat assessed as inhibition of carrageenan-induced paw edema at 150 mg/kg, po administered 30 mins before carrageenan challenge measured after 3 hrs", "format": "functional", "procedure,_shortened": "as §3"}, "Rattus norvegicus [10]": {"system": "Rattus norvegicus", "experiment": "Antiinflammatory activity in Wistar rat assessed as inhibition of carrageenan-induced paw edema at 150 mg/kg, po administered 30 mins before carrageenan challenge measured after 4 hrs", "format": "functional", "procedure,_shortened": "as §3"}, "Rattus norvegicus [11]": {"system": "Rattus norvegicus", "experiment": "Antiinflammatory activity in Wistar rat assessed as inhibition of carrageenan-induced paw edema at 20 mg/kg, po administered 30 mins before carrageenan challenge measured after 0.5 hrs", "format": "functional", "procedure,_shortened": "as §3"}, "Rattus norvegicus [12]": {"system": "Rattus norvegicus", "experiment": "Antiinflammatory activity in Wistar rat assessed as inhibition of carrageenan-induced paw edema at 20 mg/kg, po administered 30 mins before carrageenan challenge measured after 1 hr", "format": "functional", "procedure,_shortened": "as §3"}, "Rattus norvegicus [13]": {"system": "Rattus norvegicus", "experiment": "Antiinflammatory activity in Wistar rat assessed as inhibition of carrageenan-induced paw edema at 20 mg/kg, po administered 30 mins before carrageenan challenge measured after 2 hrs", "format": "functional", "procedure,_shortened": "as §3"}, "Rattus norvegicus [14]": {"system": "Rattus norvegicus", "experiment": "Antiinflammatory activity in Wistar rat assessed as inhibition of carrageenan-induced paw edema at 20 mg/kg, po administered 30 mins before carrageenan challenge measured after 3 hrs", "format": "functional", "procedure,_shortened": "as §3"}, "Rattus norvegicus [15]": {"system": "Rattus norvegicus", "experiment": "Antiinflammatory activity in Wistar rat assessed as inhibition of carrageenan-induced paw edema at 20 mg/kg, po administered 30 mins before carrageenan challenge measured after 4 hrs", "format": "functional", "procedure,_shortened": "as §3"}, "Rattus norvegicus [16]": {"system": "Rattus norvegicus", "experiment": "Antiinflammatory activity in Wistar rat assessed as inhibition of carrageenan-induced paw edema at 20 mg/kg, po administered 30 mins before carrageenan challenge measured after 5 hrs", "format": "functional", "procedure,_shortened": "as §3"}, "Rattus norvegicus [17]": {"species_on_record": "Rattus norvegicus", "experiment": "animal or person", "settings": "Wistar, po, read-out: INH"}, "Rattus norvegicus [18]": {"species_on_record": "Rattus norvegicus", "experiment": "animal or person", "settings": "Wistar, po, read-out: INH", "remark": "listed apart in the source"}, "Rattus norvegicus [19]": {"species_on_record": "Rattus norvegicus", "experiment": "animal or person", "settings": "Wistar, po, read-out: INH", "remark": "listed apart in the source"}, "Rattus norvegicus [20]": {"species_on_record": "Rattus norvegicus", "experiment": "animal or person", "settings": "Wistar, po, read-out: INH", "remark": "listed apart in the source"}, "Rattus norvegicus [21]": {"species_on_record": "Rattus norvegicus", "experiment": "animal or person", "settings": "Wistar, po, read-out: INH", "remark": "listed apart in the source"}, "Rattus norvegicus [22]": {"species_on_record": "Rattus norvegicus", "experiment": "animal or person", "settings": "Wistar, po, read-out: INH", "remark": "listed apart in the source"}}, "data": [{"smiles": "COc1ccc2cc(C(C)C(=O)OCn3c(=O)oc4ccc(Cl)cc43)ccc2c1", "note": "(stereo not drawn)", "values": [{"measurement": "Stability", "setting": "[1]", "result": "Stable"}, {"measurement": "Stability", "setting": "[2]", "result": 1, "unit": "days"}, {"measurement": "half-life", "setting": "Homo sapiens", "result": 34, "unit": "min"}]}, {"smiles": "CC(C)Cc1ccc(C(C)C(=O)OCn2c(=O)oc3ccc(Cl)cc32)cc1", "note": "(stereo not drawn)", "values": [{"measurement": "Activity", "setting": "Rattus norvegicus [3]", "result": "Non-toxic"}, {"measurement": "Stability", "setting": "[1]", "result": "Stable"}, {"measurement": "Stability", "setting": "[2]", "result": 1, "unit": "days"}, {"measurement": "half-life", "setting": "Homo sapiens", "result": 37, "unit": "min"}]}, {"smiles": "Cc1cccc(Nc2ccccc2C(=O)OCn2c(=O)oc3ccc(Cl)cc32)c1C", "values": [{"measurement": "Stability", "setting": "[1]", "result": "Stable"}, {"measurement": "Stability", "setting": "[2]", "result": 1, "unit": "days"}]}, {"smiles": "CC(C)Cc1ccc(C(C)C(=O)O)cc1", "note": "(stereo not drawn) [IBUPROFEN]", "values": [{"measurement": "inhibition in vivo at 150 mg/kg", "setting": "Rattus norvegicus [4]", "result": 41.7, "unit": "%"}, {"measurement": "Activity", "setting": "Rattus norvegicus [5]", "result": "Toxic"}, {"measurement": "inhibition in vivo at 150 mg/kg", "setting": "Rattus norvegicus [6]", "result": 16.7, "unit": "%"}, {"measurement": "inhibition in vivo at 150 mg/kg", "setting": "Rattus norvegicus [7]", "result": 16.7, "unit": "%"}, {"measurement": "inhibition in vivo at 150 mg/kg", "setting": "Rattus norvegicus [8]", "result": 45.8, "unit": "%"}, {"measurement": "inhibition in vivo at 150 mg/kg", "setting": "Rattus norvegicus [9]", "result": 62.5, "unit": "%"}, {"measurement": "inhibition in vivo at 150 mg/kg", "setting": "Rattus norvegicus [10]", "result": 50, "unit": "%"}]}, {"smiles": "Cc1cccc(Nc2ccccc2C(=O)O)c1C", "note": "[MEFENAMIC ACID]", "values": [{"measurement": "inhibition in vivo at 20 mg/kg", "setting": "Rattus norvegicus [11]", "result": 16.7, "unit": "%"}, {"measurement": "inhibition in vivo at 20 mg/kg", "setting": "Rattus norvegicus [12]", "result": 18.3, "unit": "%"}, {"measurement": "inhibition in vivo at 20 mg/kg", "setting": "Rattus norvegicus [13]", "result": 33.3, "unit": "%"}, {"measurement": "inhibition in vivo at 20 mg/kg", "setting": "Rattus norvegicus [14]", "result": 41.7, "unit": "%"}, {"measurement": "inhibition in vivo at 20 mg/kg", "setting": "Rattus norvegicus [15]", "result": 45.8, "unit": "%"}, {"measurement": "inhibition in vivo at 20 mg/kg", "setting": "Rattus norvegicus [16]", "result": 33.3, "unit": "%"}]}, {"smiles": "COc1ccc2cc([C@H](C)C(=O)O)ccc2c1", "note": "[NAPROXEN]", "values": [{"measurement": "inhibition in vivo at 40 mg/kg", "setting": "Rattus norvegicus [17]", "result": 9.4, "unit": "%"}, {"measurement": "inhibition in vivo at 40 mg/kg", "setting": "Rattus norvegicus [18]", "result": 16.3, "unit": "%"}, {"measurement": "inhibition in vivo at 40 mg/kg", "setting": "Rattus norvegicus [19]", "result": 28.1, "unit": "%"}, {"measurement": "inhibition in vivo at 40 mg/kg", "setting": "Rattus norvegicus [20]", "result": 46.9, "unit": "%"}, {"measurement": "inhibition in vivo at 40 mg/kg", "setting": "Rattus norvegicus [21]", "result": 37.5, "unit": "%"}, {"measurement": "inhibition in vivo at 40 mg/kg", "setting": "Rattus norvegicus [22]", "result": 18.8, "unit": "%"}]}]}
